This note sets out measurements from ChEMBL document CHEMBL1153719, “Synthesis and biological evaluation of dehydroabietic acid derivatives” (Eur J Med Chem, 2010).

For one series, the system named is Candida parapsilosis. Nature of the series: Antifungal activity against Candida parapsilosis ATCC 22019 at <100 ug/ml after 24 hrs by AFST-EUCAST method. Format: functional, organism-based. In a few lines: (§1)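 EUCAST broth microdilution for fermentative yeasts. Seven serial dilutions were tested in duplicate at final concentrations of 100 to 2 µg/mL, with 0.05% DMSO. Inoculum was 0.5–2.5×10^5 CFU/mL. […] Amphotericin B and itraconazole served as controls (0.031–16 µg/mL). Triplicates were run in three separate assays; results are given as range and geometric mean.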

Another series relates to Pichia kudriavzevii. Nature of the series: Antifungal activity against Candida krusei ATCC 6258 at <100 ug/ml after 24 hrs by AFST-EUCAST method. Format: functional, organism-based. The gist of the method: as §1
Another series relates to Candida tropicalis. Nature of the series: Antifungal activity against Candida tropicalis CECT 11901 at <100 ug/ml after 24 hrs by AFST-EUCAST method. Format: functional, organism-based. In a few lines: as §1
The test system of another series is Candida albicans. The series can be described thus: Antifungal activity against Candida albicans ATCC 10231 at <100 ug/ml after 24 hrs by AFST-EUCAST method. Format: functional, organism-based. In a few lines: as §1
In series [1] the test system is Vero. The series can be described thus: Cytotoxicity against african green monkey Vero cells after 48 hrs by MTT assay. The note with it: Chlorocebus sabaeus. Format: cell-based. In a few lines:
(§2)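 HeLa and Vero monolayers were trypsinized, washed and seeded per well (HeLa 1.5×10^4; Vero 1.25×10^4). After 24 h, diluted compounds were added with 0.05% DMSO and incubated 48 h at 37 °C in 5% CO2. Read-out was MTT. IC50 came from linear regression of dose-effect curves, at least four dilutions in quadruplicate, as mean ± S.E.M. Vincristine was the positive control.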

For another series, the system named is HeLa. Nature of the series: Cytotoxicity against human HeLa cells after 48 hrs by MTT assay. Format: functional, cell-based. In a few lines: as §2
For orientation: Tetrazolium dyes change colour on reduction, which living cells bring about.

The test system of the next series is Jurkat. Nature of the series: Cytotoxicity against human Jurkat cells after 48 hrs by MTT assay. Format: functional, cell-based. The gist of the method:
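Suspension Jurkat cells were seeded at 3.00×10^4 per well. Diluted compounds were added directly, with 0.05% DMSO, and incubated 48 h at 37 °C. Read-out was MTT. IC50 came from linear regression of dose-effect curves, at least four dilutions in quadruplicate, as mean ± S.E.M. Vincristine was the positive control.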

The test system of series [2] is Vero. The series can be described thus: Selectivity index, ratio of IC50 for african green monkey Vero cells to IC50 for human HeLa cells. Format: functional.
Series [3] relates to Vero. Nature of the series: Selectivity index, ratio of IC50 for african green monkey Vero cells to IC50 for human Jurkat cells. Format: functional.
A short description of series [4]: Cytotoxicity against african green monkey Vero cells assessed as minimal toxic dosed detached 100% of the cell monolayer. The note with it: chlorocebus sabaeus, read-out: CC100.
Series [5] concerns Human alphaherpesvirus 1. Nature of the series: Antiviral activity against Human herpesvirus 1 infected in human HeLa cells assessed as ratio of viral titer in absence of drug over viral titer in presence of drug after 36 hrs by end point titration method. Format: functional, organism-based.
Series [6] has as its system Human alphaherpesvirus 1. Nature of the series: Antiviral activity against Human herpesvirus 1 infected in human HeLa cells assessed as maximal nontoxic dose caused highest viral reduction factor after 36 hrs by end point titration method. Format: functional, organism-based.
The subject of the next series is Aspergillus terreus. The series can be described thus: Antifungal activity against Aspergillus terreus after 24 hrs by AFST-EUCAST method. Format: functional.
Series [7] concerns Human alphaherpesvirus 1. The series can be described thus: Antiviral activity against Human herpesvirus 1 infected in african green monkey Vero cells assessed as ratio of viral titer in absence of drug over viral titer in presence of drug after 36 hrs by end point titration method. Format: functional. The gist of the method:
(§3)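 HSV-1 stock was grown in HeLa cells. Two-fold compound dilutions were premixed with one infectious dose of virus for 0.5 h at 37 °C, then added to confluent HeLa or Vero monolayers for 36 h at 37 °C in 5% CO2. End-point titration gave the reduction factor, virus titer without compound over titer with compound, at the maximal nontoxic dose. Acyclovir and heparin were the controls.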

Series [8] has as its system Human alphaherpesvirus 1. The series can be described thus: Antiviral activity against Human herpesvirus 1 infected in african green monkey Vero cells assessed as maximal nontoxic dose caused highest viral reduction factor after 36 hrs by end point titration method. Format: functional. The gist of the method:
as §3

A short description of series [9]: Cytotoxicity against human HeLa cells assessed as minimal toxic dosed detached 100% of the cell monolayer. The note with it: read-out: CC50.
For a further series, the system named is Aspergillus fumigatus. The series can be described thus: Antifungal activity against Aspergillus fumigatus after 24 hrs by AFST-EUCAST method. Format: functional.
For the next series, the system named is Aspergillus niger. Nature of the series: Antifungal activity against Aspergillus niger after 24 hrs by AFST-EUCAST method. Format: functional.
The nature of series [10]: Solubility in DMSO. Format: physicochemical.

Structures are written as SMILES. In brackets after ≈: the same amount, converted by molar mass. Activity calls are given as the source filed them. The calls are words filed in the database; no cut-off is given here. Where only a bound is given, the exact number is not on record here.

For orientation: IC50 means the midpoint of a concentration-inhibition curve. For the compound `CC(C)c1ccc2c(c1)CC[C@H]1[C@](C)(C=O)CCC[C@]21C` [DEHYDROABIETINAL], the outcome with Candida parapsilosis, in the series on Pichia kudriavzevii, with Candida tropicalis, in the series with Candida albicans, in the series with Human alphaherpesvirus 1 [5] and in the series on Human alphaherpesvirus 1 [6] was inactive. Moreover, the figures for the IC50 with Vero [1], with HeLa and in the series on Jurkat were 32 µg/mL (≈ 113 µM), 24 µg/mL (≈ 84.4 µM) and 17 µg/mL (≈ 59.8 µM), respectively. Also, the results for the “Ratio IC50” value in the series on Vero [2] and in the series with Vero [3] were 1.3 and 1.9, respectively. In addition, the MCC in series [4] amounted to 50 µg/mL.
Take `COC(=O)[C@]1(C)CCC[C@]2(C)c3ccc(C(C)C)cc3CC[C@@H]12` [METHYL DEHYDROABIETATE]: the result in the series with Candida parapsilosis, in the series on Pichia kudriavzevii, in the series with Candida tropicalis, in the series with Candida albicans, with Human alphaherpesvirus 1 [5] and in the series with Human alphaherpesvirus 1 [6] was inactive. Moreover, the IC50 with Vero [1] is 36 µg/mL (≈ 114 µM); in the series with HeLa, 28 µg/mL (≈ 89 µM); in the series with Jurkat, 21 µg/mL (≈ 66.8 µM). The “Ratio IC50” value in the series with Vero [2] was found to be 1.3; in the series with Vero [3], 1.7. Further, the MCC in series [4] was over 50 µg/mL.
For the compound `CC(C)c1ccc2c(c1)[C@H](O)C[C@H]1[C@](C)(C=O)CCC[C@]21C`, the result with Candida parapsilosis, in the series on Pichia kudriavzevii, in the series on Candida tropicalis, in the series on Candida albicans, in the series with Human alphaherpesvirus 1 [5] and in the series with Human alphaherpesvirus 1 [6] was inactive. For the same compound, the IC50 in the series with Vero [1] turned out to be 36 µg/mL (≈ 120 µM); in the series with HeLa, 23 µg/mL (≈ 76.6 µM); in the series on Jurkat, 12 µg/mL (≈ 39.9 µM). Besides, the “Ratio IC50” value is given as 1.6 with Vero [2] and 3 in the series with Vero [3].
Consider `CC(C)C1=CC2=CC[C@@H]3[C@](C)(CCC[C@@]3(C)C(=O)O)[C@H]2CC1`, for which the outcome in the series with Human alphaherpesvirus 1 [5] and with Human alphaherpesvirus 1 [6] was inactive.
What is called MIC is the lowest concentration that inhibits growth of the organism. In the case of `CC(C)c1ccc2c(c1)CC[C@H]1[C@](C)(C(=O)O)CCC[C@]21C` [DEHYDROABIETIC ACID], the result with Candida parapsilosis, in the series with Pichia kudriavzevii, in the series on Candida albicans, in the series on Human alphaherpesvirus 1 [5] and with Human alphaherpesvirus 1 [6] was inactive. In the series on Aspergillus terreus, this compound returned an MIC of 39.7 µg/mL (≈ 132 µM). The values for the IC50 in the series with Vero [1], in the series on HeLa and in the series on Jurkat were 91 µg/mL (≈ 303 µM), 101 µg/mL (≈ 336 µM) and 28 µg/mL (≈ 93.2 µM), respectively. Also, the “Ratio IC50” value in the series on Vero [2] came to 0.9; in the series with Vero [3] it was 3.2. The MCC in [4] was over 50 µg/mL.
In the case of `Nc1nc2c(ncn2COCCO)c(=O)[nH]1` [ACYCLOVIR], the MCC in series [4] was over 600 µg/mL. Besides, the Ratio with Human alphaherpesvirus 1 [7] is listed as 1000. In addition, the Activity in the series with Human alphaherpesvirus 1 [8] was determined as 6 µg/mL.
Consider `COC(=O)[C@]1(C)CCC[C@@]2(C)[C@H]1CC=C1C=C(C(C)C)CC[C@@H]12` [METHYL ABIETATE], for which the outcome with Human alphaherpesvirus 1 [5] was inactive. The outcome in the series on Human alphaherpesvirus 1 [6] was Active. Further, the MCC in series [9] worked out at 11 µM.
For the compound `CC(C)c1ccc2c(c1)CC[C@H]1[C@](C)(CO)CCC[C@]21C` [POMIFERIN A], the result in the series with Candida parapsilosis, in the series with Pichia kudriavzevii, in the series with Candida tropicalis, with Candida albicans, with Human alphaherpesvirus 1 [5] and in the series with Human alphaherpesvirus 1 [6] was inactive. The IC50 in the series on Vero [1] was found to be 38 µg/mL (≈ 133 µM); with HeLa it was 13 µg/mL (≈ 45.4 µM); in the series on Jurkat, 9.7 µg/mL (≈ 33.9 µM). In addition, the “Ratio IC50” value is listed as 2.9 in the series with Vero [2] and 3.9 in the series with Vero [3]. In series [4], the MCC worked out at 50 µg/mL.
Regarding `CC(C)c1ccc2c(c1)[C@H](O)C[C@H]1[C@](C)(CO)CCC[C@]21C`, the outcome in the series on Candida parapsilosis, with Pichia kudriavzevii, with Candida tropicalis, with Candida albicans, with Human alphaherpesvirus 1 [5] and in the series on Human alphaherpesvirus 1 [6] was inactive. The figures for the MIC in the series with Aspergillus fumigatus and in the series with Aspergillus niger were 50 µg/mL (≈ 165 µM) and 63 µg/mL (≈ 208 µM), respectively. Besides, the IC50 in the series on Vero [1] turned out to be 30 µg/mL (≈ 99.2 µM); with HeLa, 20 µg/mL (≈ 66.1 µM); with Jurkat, 12 µg/mL (≈ 39.7 µM). The “Ratio IC50” value with Vero [2] worked out at 1.5; in the series with Vero [3] it was 2.5. Besides, the MCC in series [4] worked out at 25 µg/mL.
With `CC(=O)OC[C@]1(C)CCC[C@]2(C)c3ccc(C(C)C)cc3CC[C@@H]12` [DEHYDROABIETINOL ACETATE], the result in the series on Candida parapsilosis, with Pichia kudriavzevii, in the series on Candida tropicalis, in the series with Candida albicans, in the series on Human alphaherpesvirus 1 [5] and with Human alphaherpesvirus 1 [6] was inactive. Besides, the IC50 came to 95 µg/mL in the series on Vero [1], 28 µg/mL with HeLa and 22 µg/mL in the series on Jurkat. In addition, the “Ratio IC50” value is given as 3.4 in the series on Vero [2] and 4.3 in the series with Vero [3]. Further, in [4], the MCC was over 50 µg/mL. Further, the Ratio in the series on Human alphaherpesvirus 1 [7] is given as 10. The Activity in the series on Human alphaherpesvirus 1 [8] was determined as 25 µg/mL.
For the compound `CC(C)c1ccc2c(c1)CC[C@H]1[C@](C)(COC(=O)c3cccnc3)CCC[C@]21C` [DEHYDROABIETINOLNICOTINATE], the solubility result in series [10] is “Insoluble”.
For `CC(C)c1ccc2c(c1)CC[C@H]1[C@](C)(COC(=O)c3ccccc3)CCC[C@]21C` [DEHYDROABIETINOLBENZOATE], the outcome with Candida parapsilosis, in the series with Pichia kudriavzevii, in the series with Candida albicans, in the series with Human alphaherpesvirus 1 [5] and in the series on Human alphaherpesvirus 1 [6] was inactive. Besides, the IC50 with Vero [1] was at least 200 µg/mL; with HeLa, at least 200 µg/mL; in the series on Jurkat it was 57 µg/mL (≈ 146 µM). In addition, the “Ratio IC50” value in the series on Vero [3] is reported as over 3.5. In addition, the MCC in series [4] was over 50 µg/mL. In addition, the Ratio with Human alphaherpesvirus 1 [7] stood at 3.16. In addition, the Activity with Human alphaherpesvirus 1 [8] turned out to be 50 µg/mL.
With `CC(C)c1ccc2c(c1)C(=O)C[C@H]1[C@](C)(CO)CCC[C@]21C`, the outcome in the series on Candida parapsilosis, in the series with Pichia kudriavzevii, in the series on Candida tropicalis, with Candida albicans, with Human alphaherpesvirus 1 [5] and in the series with Human alphaherpesvirus 1 [6] was inactive. For the same compound, the IC50 was 27 µg/mL (≈ 89.9 µM) with Vero [1], 30 µg/mL (≈ 99.9 µM) in the series with HeLa and 17 µg/mL (≈ 56.6 µM) with Jurkat. The “Ratio IC50” value in the series with Vero [2] is recorded as 0.9; in the series with Vero [3], 1.6. The MCC in [4] was 25 µg/mL.
